Data set [1] addresses T1, ATP-dependent translocase ABCB1 (Homo sapiens, UniProt P08183). Nature of the data set: Inhibition of P-gp in human HT-29 cells overexpressing P-gp assessed as Vmax at 1 uM in presence of 0 to 100 uM doxorubicin […]. The note with it: ht-29, 1 µM. The format is cell-based. The gist of the method: (§1)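 Cells incubated 20 min with 0–100 μM doxorubicin, alone or with compound at 1 or 3 μM. A parallel set was left a further 10 min at 37 °C, then intracellular drug measured. Doxorubicin extruded (nmol/min/mg protein) plotted against initial concentration and fitted to Michaelis–Menten to give Vmax and Km. Mean ± SD.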

Data set [2] has as its target T1, ATP-dependent translocase ABCB1. Nature of the data set: Inhibition of P-gp in doxorubicin-resistant human A549 cells overexpressing P-gp assessed as Vmax at 1 uM in presence of 0 to 100 uM doxorubicin […]. The note with it: a549, 1 µM. In kind it is cell-based. In a few lines:
as §1

Data set [3] has the same target. Description: Inhibition of P-gp in human A549 cells overexpressing P-gp assessed as Vmax at 3 uM in presence of 0 to 100 uM doxorubicin […]. In kind it is cell-based. The note with it: a549, 3 µM. The gist of the method:
as §1

Data set [4] has the same target. Description: Inhibition of P-gp in doxorubicin-resistant human HT-29 cells overexpressing P-gp assessed as Vmax at 3 uM in presence of 0 to 100 uM doxorubicin […]. In kind it is cell-based. The note with it: ht-29, 3 µM. In a few lines: as §1
For data set [5] the target is unchanged. Nature of the data set: Inhibition of P-gp in doxorubicin-resistant carbonic anhydrase knockout human HT-29 cells overexpressing P-gp assessed as Vmax at 1 uM in presence of 0 to 100 uM doxorubicin […]. In kind it is cell-based. The note with it: ht-29, 1 µM. The gist of the method: as §1
Data set [6] in a line: Stability in PBS measured by LC-MS/MS analysis. In kind it is physicochemical. The note with it: buffer. In a few lines: (§2)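 Analyte at 1 μM in PBS or in pooled human plasma, incubated at 37 °C for 0, 30, 60 and 120 min, in triplicate. Internal standard verapamil added, mixture centrifuged, supernatant dried and redissolved. Analyte quantified by LC-MS/MS. Half-life taken from the slope of ln(concentration) versus time. Ketoprofen ethyl ester served as plasma activity reference.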

The target of data set [7] is T1, ATP-dependent translocase ABCB1. Nature of the data set: Inhibition of P-gp in human HT-29 cells overexpressing P-gp assessed as Vmax at 3 uM in presence of 0 to 100 uM doxorubicin […]. In kind it is cell-based. The note with it: ht-29, 3 µM. The gist of the method: as §1
The target is the same in data set [8]. Description: Inhibition of P-gp in doxorubicin-resistant human A549 cells overexpressing P-gp assessed as increase in doxorubicin retention 1 uM in presence of 5 uM doxorubicin measured after 24 hrs by spectrophotometric method. The note with it: a549, 24 h. The format is cell-based. In a few lines: (§3)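 Resistant cells (wild-type, P-gp KO or hCA XII KO; KO lines selected with 1 μg/mL puromycin) exposed to 5 μM doxorubicin alone or with test compound at 1 or 3 μM. Cells washed, trypsinized and extracted in ethanol/0.3 N HCl. Doxorubicin fluorescence read at ex 475/em 553 nm and converted to nmol/mg cell protein with a calibration curve. Mean ± SD, n = 3.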

The target is the same in data set [9]. Description: Inhibition of P-gp in human A549 cells overexpressing P-gp assessed as Vmax at 1 uM in presence of 0 to 100 uM doxorubicin […]. The note with it: a549, 1 µM. The format is cell-based. In a few lines:
as §1

Data set [10] shares this target. Description: Inhibition of P-gp in doxorubicin-resistant human HT-29 cells overexpressing P-gp assessed as increase in doxorubicin retention 1 uM in presence of 5 uM doxorubicin measured after 24 hrs by spectrophotometric method. The note with it: ht-29, 24 h. In kind it is cell-based. In a few lines:
as §3

A short description of data set [11]: Stability in human plasma assessed as half-life measured by LC-MS/MS analysis. In kind it is ADME, cell-free. In a few lines: as §2
The target of data set [12] is T1, ATP-dependent translocase ABCB1. Nature of the data set: Inhibition of P-gp in doxorubicin-resistant carbonic anhydrase knockout human A549 cells overexpressing P-gp assessed as Vmax at 3 uM in presence of 0 to 100 uM doxorubicin […]. The format is cell-based. The note with it: a549, 3 µM. The gist of the method: as §1
Data set [13] shares this target. Description: Inhibition of P-gp in doxorubicin-resistant human A549 cells overexpressing P-gp assessed as Vmax at 3 uM in presence of 0 to 100 uM doxorubicin […]. The note with it: a549, 3 µM. The format is cell-based. In a few lines: as §1
Data set [14] has the same target. Nature of the data set: Inhibition of P-gp in doxorubicin-resistant human HT-29 cells overexpressing P-gp assessed as increase in doxorubicin retention 3 uM in presence of 5 uM doxorubicin measured after 24 hrs by spectrophotometric method. The format is cell-based. The note with it: ht-29, 24 h. The gist of the method: as §3
For data set [15] the target is unchanged. Nature of the data set: Inhibition of P-gp in doxorubicin-resistant human A549 cells overexpressing P-gp assessed as increase in doxorubicin retention 3 uM in presence of 5 uM doxorubicin measured after 24 hrs by spectrophotometric method. In kind it is cell-based. The note with it: a549, 24 h. The gist of the method: as §3
Data set [16] has the same target. Description: Inhibition of P-gp in doxorubicin-resistant human HT-29 cells overexpressing P-gp assessed as Vmax at 1 uM in presence of 0 to 100 uM doxorubicin […]. The format is cell-based. The note with it: ht-29, 1 µM. The gist of the method:
as §1

For data set [17] the target is unchanged. Nature of the data set: Inhibition of P-gp in doxorubicin-resistant carbonic anhydrase knockout human HT-29 cells overexpressing P-gp assessed as Vmax at 3 uM in presence of 0 to 100 uM doxorubicin […]. The note with it: ht-29, 3 µM. In kind it is cell-based. In a few lines: as §1
For data set [18] the target is unchanged. Description: Inhibition of P-gp in doxorubicin-resistant carbonic anhydrase knockout human A549 cells overexpressing P-gp assessed as Vmax at 1 uM in presence of 0 to 100 uM doxorubicin […]. In kind it is cell-based. The note with it: a549, 1 µM. The gist of the method:
as §1

T1 sequence (P08183 whole entry): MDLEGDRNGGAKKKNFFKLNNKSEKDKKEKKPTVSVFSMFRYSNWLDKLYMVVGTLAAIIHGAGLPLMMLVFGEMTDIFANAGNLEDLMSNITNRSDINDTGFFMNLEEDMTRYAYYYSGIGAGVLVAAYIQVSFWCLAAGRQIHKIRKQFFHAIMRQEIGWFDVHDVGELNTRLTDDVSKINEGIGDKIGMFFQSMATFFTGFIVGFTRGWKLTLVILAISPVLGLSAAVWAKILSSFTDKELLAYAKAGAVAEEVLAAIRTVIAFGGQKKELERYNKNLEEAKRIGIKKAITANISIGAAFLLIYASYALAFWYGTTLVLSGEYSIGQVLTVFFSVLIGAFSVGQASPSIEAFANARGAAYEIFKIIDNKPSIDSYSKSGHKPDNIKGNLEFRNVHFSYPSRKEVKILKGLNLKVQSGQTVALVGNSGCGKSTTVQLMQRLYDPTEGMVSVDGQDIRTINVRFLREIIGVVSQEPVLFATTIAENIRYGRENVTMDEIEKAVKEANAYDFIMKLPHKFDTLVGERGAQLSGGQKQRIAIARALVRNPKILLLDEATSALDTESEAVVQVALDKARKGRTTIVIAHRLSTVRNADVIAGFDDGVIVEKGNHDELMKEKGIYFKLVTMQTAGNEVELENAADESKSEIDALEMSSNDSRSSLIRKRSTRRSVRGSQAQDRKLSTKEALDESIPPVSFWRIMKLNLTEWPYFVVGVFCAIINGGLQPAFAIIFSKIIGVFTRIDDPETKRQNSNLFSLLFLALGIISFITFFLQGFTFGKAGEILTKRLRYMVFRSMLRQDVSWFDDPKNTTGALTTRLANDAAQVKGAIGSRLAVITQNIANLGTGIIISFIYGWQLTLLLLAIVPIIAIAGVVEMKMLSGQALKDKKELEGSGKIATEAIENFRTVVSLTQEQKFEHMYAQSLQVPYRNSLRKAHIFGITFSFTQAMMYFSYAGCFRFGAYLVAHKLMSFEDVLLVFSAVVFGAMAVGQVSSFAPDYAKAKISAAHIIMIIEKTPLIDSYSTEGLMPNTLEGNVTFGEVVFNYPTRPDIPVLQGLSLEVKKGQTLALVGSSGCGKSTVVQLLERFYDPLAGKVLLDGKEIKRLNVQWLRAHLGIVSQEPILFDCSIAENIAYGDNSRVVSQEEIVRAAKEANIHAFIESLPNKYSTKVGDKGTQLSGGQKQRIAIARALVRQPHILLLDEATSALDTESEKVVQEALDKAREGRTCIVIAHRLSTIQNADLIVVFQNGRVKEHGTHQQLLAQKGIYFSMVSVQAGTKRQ

For `COc1cc(C(=O)OCCCCCN(CCCOC(=O)c2cc(OC)c(OC)c(OC)c2)CCCOc2ccc3ccc(=O)oc3c2)cc(OC)c1OC`, the Vmax in [1] stood at 3.29 µmol/min; in data set [2] it was 5.1 µmol/min; in [3] it was 2.35 µmol/min; in [4], 3.21 µmol/min; in [5], 4.3 µmol/min; in data set [7] it was 3.12 µmol/min. The maximal velocity (Vmax) amounted to 2.36 µmol/min in [9]; 2.74 µmol/min in data set [12]; 3.98 µmol/min in data set [13]; 5.3 µmol/min in data set [16]; 3.22 µmol/min in data set [17]; 3.75 µmol/min in data set [18]. The Stability entry in data set [6] and in [11] was “Stable” in each case. In addition, the “inhibition (INH)” value in data set [8], in data set [10], in [14] and in [15] was “Active” throughout.

The values are drawn from ChEMBL document CHEMBL5214983, “New Dual P-Glycoprotein (P-gp) and Human Carbonic Anhydrase XII (hCA XII) Inhibitors as Multidrug Resistance (MDR) Reversers in Cancer Cells” (J Med Chem, 2022).
